Laboratory results as given in ChEMBL document CHEMBL4118159, “Discovery of tetrahydroindazoles as a novel class of potent and in vivo efficacious gamma secretase modulators” (Bioorg Med Chem, 2018).

Target: Gamma-secretase
Assay: Modulation of gamma secretase in human H4 cells expressing human wild type APP assessed as inhibition of amyloid beta 42 production after 22 hrs by electrochemiluminescence assay
Assay type: cell-based
In short: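 H4 cells overexpressing human APPwt, 10,000/well, were exposed to compound 22 h at 37°C, 5% CO2. Supernatant was diluted with medium on an MSD anti-Aβ42 plate and detected with S-tag 6E10 (1:50, 1 h). Read-out was electrochemiluminescence.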

Compound | IC50
Cc1cc(F)ccc1-c1cccn2nc(NC3CCc4cnn(C)c4C3)nc12 (centres undefined) | > 30000 nM
CCn1ncc2c1CCC(Nc1nc3c(-c4cnccc4C)cccn3n1)C2 (centres undefined) | 730 nM
CCCCCn1ncc2c1CCC(Nc1nc3c(-c4ccc(F)cc4C)cccn3n1)C2 (centres undefined) | > 30000 nM
CCn1ncc2c1CCC(Nc1nc3c(-c4cncc(C)c4)cccn3n1)C2 (centres undefined) | 200 nM
CCn1ncc2c1CCC(Nc1nc3c(-c4ccc(F)c(Cl)c4)cccn3n1)C2 (centres undefined) | 20 nM
CCn1ncc2c1CCC(Nc1nc3c(-c4cnccc4OC)cccn3n1)C2 (centres undefined) | 120 nM
CCn1ncc2c1CCC(Nc1nc3c(-c4cncc(Cl)c4)cccn3n1)C2 (centres undefined) | 40 nM
CCc1nnc2n1CCC(Nc1nc3c(-c4ccc(F)cc4C)cccn3n1)C2 (centres undefined) | 1390 nM
CCn1ncc2c1CCC(Nc1nc3c(-c4ccc(F)cc4C)cccn3n1)C2 (centres undefined) | 70 nM
Cc1cc(F)ccc1-c1cccn2nc(NC3CCc4c(cnn4C(C)C)C3)nc12 (centres undefined) | 430 nM
CCn1ncc2c1CCC(Nc1nc3c(-c4ccc(C)nc4)cccn3n1)C2 (centres undefined) | 670 nM
CCn1ncc2c1CCC(Nc1nc3c(-c4cccnc4C)cccn3n1)C2 (centres undefined) | 680 nM
CCn1ncc2c1CCC(Nc1nc3c(-c4ccccc4)cccn3n1)C2 (centres undefined) | 70 nM
CCn1ncc2c1CCC(Nc1nc3c(-c4ccc(N(C)C)nc4)cccn3n1)C2 (centres undefined) | 50 nM
CCn1ncc2c1CCC(Nc1nc3c(-c4cncc(OC)c4)cccn3n1)C2 (centres undefined) | 200 nM
CCn1ncc2c1CC[C@@H](Nc1nc3c(-c4ccc(F)c(Cl)c4)cccn3n1)C2 | 9 nM
CCn1ncc2c1CCC(Nc1nc3c(-c4ccccc4C)cccn3n1)C2 (centres undefined) | 160 nM
CCn1ncc2c1CCC(Nc1nc3c(-c4ccc(Cl)cc4)cccn3n1)C2 (centres undefined) | 60 nM
Cc1cc(F)ccc1-c1cccn2nc(NC3CCc4c(cnn4C)C3)nc12 (centres undefined) | 380 nM
